In article PMC3535268 (Journal of neuroscience methods, 2011):
Like-named read-outs stand apart in the source and are kept apart here.

Tests used:
Assay type in all cases: biochemical, Fischer 344 rats
[1] = system: Complex II dependent oxygen consumption; conditions: log dose response; no observed differences across brain regions
Method in brief: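 Brain regions dissected from 16-week male rats; mitochondria purified by differential centrifugation, nitrogen disruption at 1200 psi and Ficoll gradient. Wells got 2.5 or 5 μg protein, were spun 200 × g, and were overlaid with respiration buffer pH 7.2 at 37 °C. […] 5–6 rats/group; two-way ANOVA.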

[2] = molecular target: Mitochondrial Complex I (Rattus norvegicus, UniProt P03889+Q641Y2); test: Mitochondrial Complex I enzyme activity assay
[3] = system: Complex I driven oxygen consumption; conditions: cortical mitochondria
Method in brief: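 Cortical mitochondria were isolated by differential centrifugation, nitrogen bomb and Ficoll purification, then seeded on XF24 plates in respiration buffer (mannitol/sucrose/BSA/HEPES/MgCl/KH2PO4, pH 7.2, 37 °C). A modified protocol repeatedly measured O2 consumption in the same well after injecting low rotenone (10 fM, 10 pM, 10 nM; diluted in ethanol). 5–6 rats/group; two-way ANOVA with post hoc tests.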

Chain of Mitochondrial Complex I (Q641Y2 34-463): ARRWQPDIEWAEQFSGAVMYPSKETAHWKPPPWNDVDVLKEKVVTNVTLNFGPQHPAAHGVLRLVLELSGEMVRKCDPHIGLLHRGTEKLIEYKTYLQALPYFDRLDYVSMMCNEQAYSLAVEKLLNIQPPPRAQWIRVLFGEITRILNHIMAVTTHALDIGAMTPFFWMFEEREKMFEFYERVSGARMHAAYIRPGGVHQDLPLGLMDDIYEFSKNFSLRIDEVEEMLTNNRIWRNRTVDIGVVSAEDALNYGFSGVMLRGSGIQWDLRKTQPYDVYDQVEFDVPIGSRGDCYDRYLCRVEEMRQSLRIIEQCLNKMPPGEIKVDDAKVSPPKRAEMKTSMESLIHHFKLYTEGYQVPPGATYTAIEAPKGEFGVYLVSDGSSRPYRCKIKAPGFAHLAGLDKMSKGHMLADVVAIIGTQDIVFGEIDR
Chain of Mitochondrial Complex I (P03889 whole entry): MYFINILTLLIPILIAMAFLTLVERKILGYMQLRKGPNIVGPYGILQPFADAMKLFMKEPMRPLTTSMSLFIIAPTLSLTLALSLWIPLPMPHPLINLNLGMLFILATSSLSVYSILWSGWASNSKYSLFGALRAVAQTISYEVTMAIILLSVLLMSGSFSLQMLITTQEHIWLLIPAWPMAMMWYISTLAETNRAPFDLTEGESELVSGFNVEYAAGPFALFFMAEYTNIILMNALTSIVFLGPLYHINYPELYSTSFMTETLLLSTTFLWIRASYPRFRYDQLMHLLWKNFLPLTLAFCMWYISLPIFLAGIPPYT

Row | Structure (SMILES) | effect on mitochondrial driven oxygen consumption (Complex II) [1] | IC50 [2] [pM] | effect on mitochondrial oxygen consumption ([3]; 10 pM rotenone, up to 8 min following exposure) | effect on mitochondrial oxygen consumption ([3]; 10 nM rotenone) | effect on mitochondrial oxygen consumption ([3]; 10 fM rotenone)
1 | O=C(O)CC(=O)O [malonate] | dose dependent decrease | – | – | – | –
2 | C=C(C)[C@H]1Cc2c(ccc3c2O[C@@H]2COc4cc(OC)c(OC)cc4[C@@H]2C3=O)O1 [rotenone] | – | 163 to 238 | did not result in any reduction in oxygen consumption | significant reduction in mitochondrial oxygen consumption immediately following exposure | no reduction in oxygen consumption
